Converted amounts (≈) assume the structure as drawn. The source made the active and inactive calls. The rule behind the calls is not given here.
Assays:
[1] = tested on: Mycobacterium intracellulare; experiment: Antimicrobial activity against Mycobacterium intracellular ATCC 23068; type: functional
Outline: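 Inoculum was subcultured organism diluted in its incubation broth. Samples were dissolved in DMSO, serially diluted in saline and run in duplicate, with final concentrations starting at 50 µg/mL for pure compounds and 500 µg/mL for extracts. Tetracycline reference, growth and blank controls were included. Plates were inspected visually. MBC came from 5 µL of each well plated on agar.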

[2] = tested on: Candida albicans; experiment: Antimicrobial activity against Candida albicans ATCC 90028; type: functional
Outline: (§1)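 Subcultured organism diluted in its incubation broth for the inoculum. Samples were dissolved in DMSO, serially diluted in normal saline and tested in duplicate, starting at a final 50 µg/mL for pure compounds and 500 µg/mL for extracts. Growth and media-only controls were included. OD630 was read before and after incubation, and IC50/MIC was taken from percent growth versus concentration. MFC/MBC came from 5 µL subcultured onto agar.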

[3] = tested on: Aspergillus fumigatus; experiment: Antimicrobial activity against Aspergillus fumigatus ATCC 90906; type: functional
Outline: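 Growth was removed from a slant into 50 mL YPD broth for the inoculum. DMSO-dissolved samples were serially diluted in saline and run in duplicate, starting at a final 50 µg/mL for pure compounds and 500 µg/mL for extracts. Amphotericin B reference, growth and blank controls were included. Endpoints were read visually. MFC came from 5 µL of each duplicate transferred to agar.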

[4] = tested on: Staphylococcus aureus; experiment: Antimicrobial activity against methicillin-resistant Staphylococcus aureus ATCC 43300; type: functional, organism-based
Outline: (§2)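 Broth microdilution in duplicate. Samples are dissolved in DMSO, serially diluted in normal saline, and mixed with inoculum from subcultured organism diluted in its incubation broth. The top final concentration is 50 µg/mL for pure compounds and 500 µg/mL for crude extracts. Controls are tetracycline, growth and media blank. OD630 is read before and after incubation, and percent growth is plotted against concentration to give IC50/MIC. MBC is found by plating 5 µL from each duplicate on agar.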

[5] = tested on: Cryptococcus neoformans; experiment: Antimicrobial activity against Cryptococcus neoformans ATCC 90113; type: functional; outline: as §1
[6] = tested on: Pseudomonas aeruginosa; experiment: Antimicrobial activity against Pseudomonas aeruginosa ATCC 27853; type: functional; outline: as §1
[7] = tested on: Staphylococcus aureus; experiment: Antimicrobial activity against Staphylococcus aureus ATCC 29213; type: functional, organism-based; outline: as §2

Structure (SMILES) | MIC [1] [µg/mL] | MIC [2] [µg/mL] | MIC [3] [µg/mL] | IC50 [4] [µg/mL] | MIC [5] [µg/mL] | MIC [6] [µg/mL] | IC50 [7] [µg/mL] | Activity [1] | Activity [2] | Activity [3] | Activity [4] | Activity [5] | Activity [6] | Activity [7]
CC(C)C1=C2CCC(COC(=O)c3ccc(O)cc3)=CC[C@@]2(C)CC1 | 6.25 (≈ 18.4 µM) | 6.25 (≈ 18.4 µM) | 6.25 (≈ 18.4 µM) | 2 (≈ 5.87 µM) | 6.25 (≈ 18.4 µM) | 6.25 (≈ 18.4 µM) | 1.5 (≈ 4.41 µM) | – | – | – | – | – | – | –
COc1cc(C(=O)OCC2=CC[C@@]3(C)CCC(C(C)C)=C3CC2)ccc1O | – | – | – | – | – | – | – | inactive | inactive | inactive | inactive | inactive | inactive | inactive
CC1=CC[C@@]2(C)CC[C@@](O)(C(C)C)[C@@H]2[C@@H](OC(=O)c2ccccc2)C1 | – | – | – | – | – | – | – | inactive | inactive | inactive | inactive | inactive | inactive | inactive
CC(C)[C@]1(O)CC[C@]2(C)C[C@@H]3O[C@]3(C)C[C@H](O)[C@H]21 | – | – | – | – | – | – | – | inactive | inactive | inactive | inactive | inactive | inactive | inactive
CC1=CC[C@@]2(C)CC[C@@](O)(C(C)C)[C@@H]2[C@@H](O)C1 | – | – | – | – | – | – | – | inactive | inactive | inactive | inactive | inactive | inactive | inactive

Source: ChEMBL document CHEMBL1150807, “Daucane sesquiterpenes from Ferula hermonis” (J Nat Prod, 2001)
